Reference: ChEMBL document CHEMBL1132453, “Heteroarotinoids inhibit head and neck cancer cell lines in vitro and in vivo through both RAR and RXR retinoic acid receptors” (J Med Chem, 1999)

Tests used:
[1] = test system: SCC-38 (Homo sapiens); test: Inhibition of SCC-38 cell proliferation; set-up: concentration or dose not given beside the values
[2] = test system: SCC-2 (Homo sapiens); test: Inhibition of SCC-2 cell proliferation; set-up: concentration or dose not given beside the values
[3] = target: T1, Retinoic acid receptor beta (Homo sapiens, UniProt P10826); test: Transcriptional activation in CV-1 cells expressing human Retinoic acid receptor RAR beta; format: cell-based
T1 sequence (P10826 whole entry): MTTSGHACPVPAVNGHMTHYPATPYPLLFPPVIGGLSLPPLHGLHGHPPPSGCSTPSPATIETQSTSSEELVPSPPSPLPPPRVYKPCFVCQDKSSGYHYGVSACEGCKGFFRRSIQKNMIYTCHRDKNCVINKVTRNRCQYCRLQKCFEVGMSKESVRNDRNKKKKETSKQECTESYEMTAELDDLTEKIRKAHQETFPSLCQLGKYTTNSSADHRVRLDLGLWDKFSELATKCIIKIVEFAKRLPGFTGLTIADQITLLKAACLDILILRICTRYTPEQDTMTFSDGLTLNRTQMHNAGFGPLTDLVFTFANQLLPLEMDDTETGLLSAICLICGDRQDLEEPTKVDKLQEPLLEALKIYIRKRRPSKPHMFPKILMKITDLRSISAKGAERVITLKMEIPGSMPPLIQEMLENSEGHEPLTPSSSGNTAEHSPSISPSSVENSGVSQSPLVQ
Method in brief: (§1)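 CV-1 cells were plated at 7.5 × 10^4/well and transfected 24 h later (FuGENE6). Each well got a receptor vector (human RARα/β/γ in pECE or mouse RXRα/β/γ in pSG5), a βRARE-tk-CAT reporter and a β-actin-βGal control. After 16-18 h, ligand was added in 10-fold steps from 10^-10 to 10^-5 M (0.01% DMSO) for 24 h. CAT was measured by ELISA and normalised to βGal. Triplicates, repeated at least twice.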

[4] = target: T2, Retinoic acid receptor gamma (Homo sapiens, UniProt P13631); test: Transcriptional activation in CV-1 cells expressing human Retinoic acid receptor RAR gamma; format: cell-based
T2 sequence (P13631 whole entry): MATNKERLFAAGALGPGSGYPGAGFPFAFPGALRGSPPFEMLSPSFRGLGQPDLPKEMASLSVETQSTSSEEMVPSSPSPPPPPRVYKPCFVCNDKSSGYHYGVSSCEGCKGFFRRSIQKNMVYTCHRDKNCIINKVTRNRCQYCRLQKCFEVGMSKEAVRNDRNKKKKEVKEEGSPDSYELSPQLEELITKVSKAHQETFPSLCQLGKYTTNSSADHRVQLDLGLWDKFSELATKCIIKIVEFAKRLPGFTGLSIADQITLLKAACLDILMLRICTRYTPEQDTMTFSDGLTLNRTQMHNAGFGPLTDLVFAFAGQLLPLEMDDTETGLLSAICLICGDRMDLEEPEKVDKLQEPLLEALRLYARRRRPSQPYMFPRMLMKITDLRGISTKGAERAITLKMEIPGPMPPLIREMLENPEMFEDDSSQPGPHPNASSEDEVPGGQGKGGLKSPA
Method in brief: as §1

[5] = target: T3, Retinoic acid receptor RXR-beta (Mus musculus, UniProt P28704); test: Transcriptional activation of CV-1 cells expressing murine Retinoid X receptor RXR beta; format: cell-based
T3 sequence (P28704 whole entry): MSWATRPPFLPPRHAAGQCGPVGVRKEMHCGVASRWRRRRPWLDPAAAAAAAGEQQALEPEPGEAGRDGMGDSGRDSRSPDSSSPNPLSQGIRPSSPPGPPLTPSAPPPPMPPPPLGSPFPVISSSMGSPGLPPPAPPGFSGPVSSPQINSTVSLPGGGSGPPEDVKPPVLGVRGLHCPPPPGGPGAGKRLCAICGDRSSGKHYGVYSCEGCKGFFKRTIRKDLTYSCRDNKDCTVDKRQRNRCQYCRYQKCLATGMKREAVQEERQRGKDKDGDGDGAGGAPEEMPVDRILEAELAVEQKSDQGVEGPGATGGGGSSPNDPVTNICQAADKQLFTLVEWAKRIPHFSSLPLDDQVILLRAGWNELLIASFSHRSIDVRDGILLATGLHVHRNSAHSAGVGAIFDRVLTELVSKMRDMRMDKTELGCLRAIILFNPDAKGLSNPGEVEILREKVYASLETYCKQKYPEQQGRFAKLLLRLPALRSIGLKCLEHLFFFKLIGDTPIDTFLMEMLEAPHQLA
Method in brief: as §1

[6] = target: T4, Retinoic acid receptor RXR-gamma (Mus musculus, UniProt P28705); test: Transcriptional activation of CV-1 cells expressing murine Retinoid X receptor RXR gamma; format: cell-based
T4 sequence (P28705 whole entry): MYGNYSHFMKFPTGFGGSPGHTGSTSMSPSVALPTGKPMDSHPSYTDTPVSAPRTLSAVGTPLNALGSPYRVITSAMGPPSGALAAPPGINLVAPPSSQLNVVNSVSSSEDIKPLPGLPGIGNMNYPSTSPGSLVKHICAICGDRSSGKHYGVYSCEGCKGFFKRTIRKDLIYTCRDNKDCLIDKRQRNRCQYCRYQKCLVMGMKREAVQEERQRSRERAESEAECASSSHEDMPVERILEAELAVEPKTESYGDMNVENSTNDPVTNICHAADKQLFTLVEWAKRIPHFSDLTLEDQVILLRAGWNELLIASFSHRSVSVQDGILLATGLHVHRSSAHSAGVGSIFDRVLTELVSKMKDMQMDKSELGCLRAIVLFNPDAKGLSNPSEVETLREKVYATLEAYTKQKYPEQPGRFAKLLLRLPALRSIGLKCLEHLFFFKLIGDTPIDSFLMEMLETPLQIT
Method in brief: as §1

[7] = target: T5, Retinoic acid receptor alpha (Homo sapiens, UniProt P10276); test: Transcriptional activation in CV-1 cells expressing human Retinoic acid receptor RAR alpha; format: cell-based
T5 sequence (P10276 whole entry): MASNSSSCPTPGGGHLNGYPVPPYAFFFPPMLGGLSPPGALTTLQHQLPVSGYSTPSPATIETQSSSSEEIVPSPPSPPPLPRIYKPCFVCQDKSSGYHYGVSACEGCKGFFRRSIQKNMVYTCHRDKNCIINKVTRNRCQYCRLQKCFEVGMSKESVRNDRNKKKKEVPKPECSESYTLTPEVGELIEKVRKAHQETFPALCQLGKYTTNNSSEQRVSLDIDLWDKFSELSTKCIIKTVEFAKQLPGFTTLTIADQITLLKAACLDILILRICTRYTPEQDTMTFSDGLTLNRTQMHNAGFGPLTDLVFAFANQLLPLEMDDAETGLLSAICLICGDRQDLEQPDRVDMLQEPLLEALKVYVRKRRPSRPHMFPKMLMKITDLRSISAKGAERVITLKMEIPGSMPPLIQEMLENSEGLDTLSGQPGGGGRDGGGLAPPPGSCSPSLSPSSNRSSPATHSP
Method in brief: as §1

[8] = target: T6, Retinoic acid receptor RXR-alpha (Mus musculus, UniProt P28700); test: Transcriptional activation of CV-1 cells expressing murine Retinoid X receptor RXR alpha; format: cell-based
T6 sequence (P28700 whole entry): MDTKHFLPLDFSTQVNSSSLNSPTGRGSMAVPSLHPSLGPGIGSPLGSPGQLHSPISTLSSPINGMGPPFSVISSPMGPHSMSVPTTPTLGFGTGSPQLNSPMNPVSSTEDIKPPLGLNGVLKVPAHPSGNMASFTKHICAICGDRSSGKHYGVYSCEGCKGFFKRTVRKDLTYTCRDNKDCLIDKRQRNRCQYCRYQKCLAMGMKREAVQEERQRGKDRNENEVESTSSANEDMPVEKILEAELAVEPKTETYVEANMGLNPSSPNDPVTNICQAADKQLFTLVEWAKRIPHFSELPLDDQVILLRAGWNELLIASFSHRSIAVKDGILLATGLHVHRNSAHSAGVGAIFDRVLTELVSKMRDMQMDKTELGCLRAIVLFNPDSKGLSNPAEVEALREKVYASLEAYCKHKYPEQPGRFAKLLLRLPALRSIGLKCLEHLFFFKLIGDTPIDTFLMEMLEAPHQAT
Method in brief: as §1

[9] = test system: SCC-2 (Homo sapiens); test: Inhibition of SCC-2 cell proliferation
[10] = test system: SCC-38 (Homo sapiens); test: Inhibition of SCC-38 cell proliferation

Compound	Inhibition [1] [%]	Inhibition [2] [%]	other results
CCOC(=O)c1ccc(OC(=O)c2cc3c(cc2OC)C(C)(C)CCC3(C)C)cc1	12	15	–
CCOC(=O)c1ccc(OC(=O)c2ccc3c(c2)C(C)(C)CCO3)cc1	13	-6	–
COC(=O)c1ccc(C(=O)Oc2c(C)cc3c(c2C)C(C)(C)C=C(C)O3)cc1	-8	15	–
CC1=C(/C=C/C(C)=C\C=C\C(C)=C\C(=O)O)C(C)(C)CCC1 [ALITRETINOIN]	10	13	–
COC(=O)c1ccc(C(=O)Nc2ccc3c(c2)C(C)(C)CC(C)(C)S3)cc1	–	–	EC50 [3]: 1 µM; EC50 [4]: 0.152 µM; EC50 [5]: 1 µM; EC50 [6]: 0.302 µM; EC50 [7]: 0.225 µM; EC50 [8]: 0.084 µM; Inhibition [9]: 64%; Inhibition [10]: 37%
COC(=O)c1ccc(N(OC)C(=O)c2ccc3c(c2)C(C)(C)CCO3)cc1	17	3	–
CCCCCCCCC1CCc2cc(/C(C)=C/c3ccc(C(=O)OCC)cc3)ccc2S1 (centres undefined)	17	10	–
CCOC(=O)c1ccc(OC(=O)c2cc3c(cc2C)N(C)CCC3(C)C)cc1	7	9	–
CCOC(=O)c1ccc(OC(=O)c2ccc3c(c2)C(C)(C)CCN3C)cc1	13	12	–
COC(=O)c1ccc(C(=O)Oc2c(C)cc3c(c2C)C(C)(C)CC(C)(C)O3)cc1	9	-1	–
CCOC(=O)c1ccc(OC(=O)c2cc3c(cc2OC)C(C)(C)COC3(C)C)cc1	6	52	–
C/C(=C\c1ccc(C(=O)O)cc1)c1ccc2c(c1)C(C)(C)CO2	1	1	–
CCOC(=O)/C=C(C)/C=C/C=C(\C)c1ccc2c(c1)OCCO2	-2	-33	–
CCOC(=O)c1ccc(OC(=O)c2ccc3c(c2)C(C)(C)CCN3C(C)C)cc1	15	5	–
CC(/C=C/C=C(\C)c1ccc2c(c1)C(C)(C)CCS2)=C\C(=O)O	1	2	–
CC1(C)CCOc2ccc(C(=O)Oc3ccc(/C=N/N=C(/N)S)cc3)cc21	18	19	EC50 [3]: > 10 µM; EC50 [4]: > 10 µM; EC50 [5]: 0.084 µM; EC50 [6]: 1.9 µM; EC50 [7]: > 10 µM; EC50 [8]: 0.294 µM
